The results in this text go back to ChEMBL document CHEMBL5712901, “DOT1L inhibition blocks multiple myeloma cell proliferation by suppressing IRF4-MYC signaling” (2019).

Calls of active or inactive are those of the source. No cut-off for these calls is given here.

For assay [1], the system named is MM1.S. In words: Induction of apoptosis in human MM1.S cells assessed as early apoptotic cells at 1 uM for 6 days by annexin-V based propidium iodide staining based flow cytometric analysis (reference value: 7.39%). Type of assay: functional. As to conditions: time 6 day. For orientation: Flow cytometry measures light scatter and fluorescence of single cells or particles in a stream.

The subject of assay [2] is MM1.S. In words: Induction of cell cycle arrest in human MM1.S cells assessed as decrease in accumulation of cells at S phase at 1 uM for 6 days. Conditions: time 6.0 day. Type of assay: functional, cell-based. Summed up: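 Flow cytometric cell cycle analysis of RPMI-8226 and MM.1S cells treated with 1 μM DOT1L inhibitor or DMSO for 6 days. Sub-G1, G0-G1 and S phase populations scored. Summary is from 3 replications, mean ± SEM.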

Assay [3] concerns RPMI-8226. In words: Effect on human RPMI-8226 cells assessed as change in IRF4 mRNA level at 1 uM for 3 days by ChIP-qPCR analysis. Type of assay: functional, cell-based. Conditions: time 3.0 day. An outline of the steps:
(§1)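 ChIP-qPCR for H3K79me2 at IRF4-MYC signaling genes after 1 μM inhibitor or DMSO for 3 days. Signal normalized to input DNA. An intergenic region 28 kb upstream of KLF2 served as negative control. Mean of 3 replications ± SEM.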
A general note: Real-time PCR tracks product formation cycle by cycle.

For assay [4], the system named is MM1.S. In words: Effect on human MM1.S cells assessed as change in KLF2 mRNA level at 1 uM for 3 days by ChIP-qPCR analysis. The format is functional, cell-based. As to conditions: time 3.0 day. Summed up: as §1
The subject of assay [5] is RPMI-8226. In words: Antiproliferative activity against human RPMI-8226 cells treated 3 days at 1 uM. Type of assay: functional, cell-based. As to conditions: time 3.0 day. Summed up: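 Cell lines in 6-well plates, 2 × 10^4 to 8 × 10^5 cells/well, exposed to DOT1L inhibitor at 0.25-1 μM or DMSO, with medium and drug refreshed every 3 days. Viability read with Cell Counting Kit-8 on a microplate reader. Values normalized to untreated cells; mean of 3 replications ± SEM.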

For assay [6], the system named is MM1.S. In words: Upregulation of IFN in human MM1.S cells assessed as increase in ISG15 gene at 1 uM for 6 days by qRT-PCR analysis. Type of assay: functional, cell-based. Conditions: time 6.0 day.
The subject of assay [7] is MM1.S. In words: Upregulation of ID2 gene in human MM1.S cells at 1 uM for 6 days by. Type of assay: functional, cell-based. As to conditions: time 6.0 day.
Assay [8] concerns RPMI-8226. In words: Upregulation of IFI44 gene in human RPMI-8226 cells at 1 uM for 6 days by. The format is functional, cell-based. Conditions: time 6.0 day.
The test system of assay [9] is RPMI-8226. In words: Upregulation of CFH gene in human RPMI-8226 cells at 1 uM for 6 days by. Type of assay: functional, cell-based. Conditions: time 6.0 day.
The test system of assay [10] is MM1.S. In words: Upregulation of CMTM3 gene in human MM1.S cells at 1 uM for 6 days by. As to conditions: time 6.0 day. The format is functional, cell-based. An outline of the steps:
(§2)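 Human myeloma lines RPMI-8226 and MM.1S exposed to 1 μM DOT1L inhibitor, or DMSO, for 6 days. Whole-genome expression profiled on gene expression microarray.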

Assay [11] deals with RPMI-8226. In words: Upregulation of CHRNA6 gene in human RPMI-8226 cells at 1 uM for 6 days by. Type of assay: functional, cell-based. As to conditions: time 6.0 day. An outline of the steps:
as §2

Assay [12] relates to MM1.S. In words: Upregulation of DDIT4L gene in human MM1.S cells at 1 uM for 6 days by. The format is functional, cell-based. Conditions: time 6.0 day. An outline of the steps:
as §2

Assay [13] deals with RPMI-8226. In words: Upregulation of SERPINB1 gene in human RPMI-8226 cells at 1 uM for 6 days by. Type of assay: functional, cell-based. As to conditions: time 6.0 day.
Assay [14] deals with MM1.S. In words: Upregulation of HLA-DMA gene in human MM1.S cells at 1 uM for 6 days by. Conditions: time 6.0 day. Type of assay: functional, cell-based. An outline of the steps:
as §2

The subject of assay [15] is MM1.S. In words: Upregulation of DOT1L in human MM1.S cells by qRT-PCR analysis. Type of assay: functional, cell-based. An outline of the steps: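 Basal DOT1L transcript in untreated myeloma cell lines measured by qRT-PCR, normalized to ACTB; mean of 3 replicates with SEM.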
The subject of assay [16] is RPMI-8226. In words: Upregulation of CARD6 gene in human RPMI-8226 cells at 1 uM for 6 days by. Type of assay: functional, cell-based. Conditions: time 6.0 day.
Assay [17] relates to MM1.S. In words: Upregulation of HLA-DQB1 gene in human MM1.S cells at 1 uM for 6 days by. The format is functional, cell-based. As to conditions: time 6.0 day.
Assay [18] has as its system MM1.S. In words: Upregulation of TLE1 gene in human MM1.S cells at 1 uM for 6 days by. Conditions: time 6.0 day. Type of assay: functional, cell-based.
Assay [19] deals with MM1.S. In words: Upregulation of CXCL9 gene in human MM1.S cells at 1 uM for 6 days by. The format is functional, cell-based. Conditions: time 6.0 day. Summed up:
as §2

For assay [20], the system named is MM1.S. In words: Upregulation of CLIP2 gene in human MM1.S cells at 1 uM for 6 days by. The format is functional, cell-based. As to conditions: time 6.0 day. Summed up:
as §2

In assay [21] the test system is MM1.S. In words: Upregulation of MILR1 gene in human MM1.S cells at 1 uM for 6 days by. Type of assay: functional, cell-based. Conditions: time 6.0 day.
Assay [22] deals with MM1.S. In words: Upregulation of SNX10 gene in human MM1.S cells at 1 uM for 6 days by. Type of assay: functional, cell-based. As to conditions: time 6.0 day.
The subject of assay [23] is RPMI-8226. In words: Upregulation of AGPAT9 gene in human RPMI-8226 cells at 1 uM for 6 days by. The format is functional, cell-based. As to conditions: time 6.0 day.
Assay [24] deals with MM1.S. In words: Upregulation of IQCE gene in human MM1.S cells at 1 uM for 6 days by. The format is functional, cell-based. As to conditions: time 6.0 day.
The test system of assay [25] is MM1.S. In words: Upregulation of CAPG gene in human MM1.S cells at 1 uM for 6 days by. Conditions: time 6.0 day. The format is functional, cell-based.
The test system of assay [26] is RPMI-8226. In words: Upregulation of POPDC2 gene in human RPMI-8226 cells at 1 uM for 6 days by. The format is functional, cell-based. Conditions: time 6.0 day.
Assay [27] deals with RPMI-8226. In words: Upregulation of PTPN13 gene in human RPMI-8226 cells at 1 uM for 6 days by. As to conditions: time 6.0 day. The format is functional, cell-based.
Assay [28] deals with RPMI-8226. In words: Upregulation of IGFBP6 gene in human RPMI-8226 cells at 1 uM for 6 days by. Type of assay: functional, cell-based. Conditions: time 6.0 day.
Assay [29] relates to MM1.S. In words: Upregulation of CAPN2 gene in human MM1.S cells at 1 uM for 6 days by. Type of assay: functional, cell-based. Conditions: time 6.0 day.
In assay [30] the test system is MM1.S. In words: Upregulation of SOAT2 gene in human MM1.S cells at 1 uM for 6 days by. Conditions: time 6.0 day. The format is functional, cell-based.
For assay [31], the system named is RPMI-8226. In words: Upregulation of CACNB3 gene in human RPMI-8226 cells at 1 uM for 6 days by. The format is functional, cell-based. Conditions: time 6.0 day.
Assay [32] relates to MM1.S. In words: Upregulation of GPD2 gene in human MM1.S cells at 1 uM for 6 days by. As to conditions: time 6.0 day. Type of assay: functional, cell-based. Summed up: as §2
For assay [33], the system named is RPMI-8226. In words: Upregulation of RORC gene in human RPMI-8226 cells at 1 uM for 6 days by. Type of assay: functional, cell-based. Conditions: time 6.0 day.
The subject of assay [34] is RPMI-8226. In words: Upregulation of RAPGEF2 gene in human RPMI-8226 cells at 1 uM for 6 days by. As to conditions: time 6.0 day. The format is functional, cell-based.
Assay [35] has as its system MM1.S. In words: Upregulation of FNBP1L gene in human MM1.S cells at 1 uM for 6 days by. The format is functional, cell-based. Conditions: time 6.0 day. Summed up: as §2
Assay [36] deals with RPMI-8226. In words: Upregulation of APOL4 gene in human RPMI-8226 cells at 1 uM for 6 days by. The format is functional, cell-based. Conditions: time 6.0 day.
Assay [37] deals with RPMI-8226. In words: Downregulation of H3K79me2 level in human RPMI-8226 cells at 1 uM for 3 days by ChIP-qPCR analysis. The format is functional, cell-based. As to conditions: time 3.0 day. An outline of the steps:
as §1

The test system of assay [38] is RPMI-8226. In words: Upregulation of CCL2 gene in human RPMI-8226 cells at 1 uM for 6 days by. The format is functional, cell-based. As to conditions: time 6.0 day.
Assay [39] has as its system RPMI-8226. In words: Upregulation of COL16A1 gene in human RPMI-8226 cells at 1 uM for 6 days by. Type of assay: functional, cell-based. Conditions: time 6.0 day. An outline of the steps: as §2
The subject of assay [40] is RPMI-8226. In words: Upregulation of ISG15 gene in human RPMI-8226 cells at 1 uM for 6 days by. Type of assay: functional, cell-based. As to conditions: time 6.0 day.
Assay [41] concerns RPMI-8226. In words: Upregulation of MME gene in human RPMI-8226 cells at 1 uM for 6 days by. The format is functional, cell-based. Conditions: time 6.0 day.
Assay [42] concerns RPMI-8226. In words: Upregulation of IFIT1 gene in human RPMI-8226 cells at 1 uM for 6 days by. As to conditions: time 6.0 day. Type of assay: functional, cell-based.
In assay [43] the test system is MM1.S. In words: Upregulation of ID1 gene in human MM1.S cells at 1 uM for 6 days by. Type of assay: functional, cell-based. As to conditions: time 6.0 day.
Assay [44] deals with MM1.S. In words: Upregulation of EMILIN2 gene in human MM1.S cells at 1 uM for 6 days by. The format is functional, cell-based. Conditions: time 6.0 day. Summed up: as §2
Assay [45] deals with MM1.S. In words: Upregulation of GTF2IRD2 gene in human MM1.S cells at 1 uM for 6 days by. Conditions: time 6.0 day. Type of assay: functional, cell-based. An outline of the steps: as §2

For `CC(C)N(C[C@H]1O[C@@H](n2cnc3c(N)ncnc32)[C@H](O)[C@@H]1O)[C@H]1C[C@@H](CCc2nc3cc(C(C)(C)C)ccc3[nH]2)C1` [PINOMETOSTAT], the Activity with MM1.S [1] is listed as 16.9%. In addition, the result in the assay with MM1.S [2], in the assay with RPMI-8226 [3], in the assay on MM1.S [4], in the assay on RPMI-8226 [5] and in the assay with MM1.S [6] was Active.

Turning to `CC(C)N(CCCNC(=O)Nc1ccc(C(C)(C)C)cc1)C[C@H]1O[C@@H](n2cc(Br)c3c(N)ncnc32)[C@H](O)[C@@H]1O`, the result in the assay with MM1.S [7], in the assay on RPMI-8226 [8], in the assay with RPMI-8226 [9], in the assay on MM1.S [10], with RPMI-8226 [11] and with MM1.S [12] was Active. Moreover, the outcome in the assay on RPMI-8226 [13], in the assay with MM1.S [14], in the assay on MM1.S [15], in the assay with RPMI-8226 [16], in the assay with MM1.S [17] and in the assay with MM1.S [18] was Active. Moreover, the result in the assay with MM1.S [19], in the assay on MM1.S [20], in the assay on MM1.S [21], in the assay with MM1.S [22], with RPMI-8226 [23] and in the assay with MM1.S [24] was Active. Also, the outcome in the assay on MM1.S [25], in the assay on RPMI-8226 [26], in the assay on RPMI-8226 [27], with RPMI-8226 [28], with MM1.S [29] and in the assay with MM1.S [30] was Active. Further, the outcome in the assay on RPMI-8226 [31], in the assay with MM1.S [32], with RPMI-8226 [33], in the assay with RPMI-8226 [34], in the assay with MM1.S [35] and in the assay with RPMI-8226 [36] was Active. For the same compound, the outcome with RPMI-8226 [37], in the assay with RPMI-8226 [38], in the assay with RPMI-8226 [39], in the assay with RPMI-8226 [40], in the assay on RPMI-8226 [41] and in the assay on RPMI-8226 [42] was Active. Besides, the result in the assay with MM1.S [43], in the assay with MM1.S [44] and in the assay with MM1.S [45] was Active.
